Results published in paper PMC4824005 (Nature structural & molecular biology, 2015).
Values belong to the molecule of their own block, whether it stands above or below them. Non-standard residues stand in square brackets, D forms with d. No end group written: not given here. *: point of attachment. Biotin = O=C1N[C@H]2[C@H](CS[C@H]2CCCCC(=O)*)N1; pY = N[C@@H](Cc1ccc(OP(=O)(O)O)cc1)C(=O)O; AHA = not defined here

Legend:
[1] = target: T1, EGFR (Homo sapiens, UniProt P00533); assay: HPLC and LC-MS/MS analysis of EGFR kinase reaction with Shc1 Y-Y peptide; assay type: biochemical; settings: no pY-pY peptides detected in HPLC analysis of EGFR reaction (Fig. 2c)
[2] = test system: Src; assay: HPLC and LC-MS/MS analysis of Src kinase reaction with Shc1 Y-Y peptide; assay type: biochemical; settings: 5μM Src, 500μM Shc1 peptide, 1mM ATP
Procedure, shortened: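 Recombinant Src (5μM final) was reacted with 500μM unmodified Shc1 peptide and 1mM ATP. Timed aliquots were EDTA-quenched, then run on C18 reversed-phase HPLC (0–30% acetonitrile/0.1% TFA over 30 min, 1.0 ml/min, A220), with peaks assigned from standards. The peak was analysed by nanoflow LC/MS/MS on an Orbitrap with CID and database search (FDR <1.5%, manual check). Site occupancy was taken from spectral counts per pTyr site.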

[3] = test system: Grb2; settings: doubly phosphorylated (Tyr239 and Tyr240) Shc1; cited from earlier work
[4] = test system: Shc1 phosphorylated at Tyr239 and Tyr240 in MCF10A cells; assay: Immunoblot of dual Shc1 phosphorylation in MCF10A cells; assay type: cell-based; settings: dasatinib 250 or 500nM pretreatment 1 hour, then 1ng/mL EGF 3 min
Procedure, shortened: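 MCF10A cells (STR-authenticated, mycoplasma-free) were kept in HuMEC medium and held 16 h in growth-factor-free medium before pretreatment with test compound and EGF stimulation. Cells were lysed in RIPA buffer containing protease and phosphatase inhibitors. Lysates were separated by SDS-PAGE, transferred to nitrocellulose and immunoblotted with phospho-Shc and total Shc antibodies.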

[5] = target: T1, EGFR; assay: EGFR steady-state kinetics with Shc1 peptides; assay type: biochemical; settings: peptide primed at Tyr240 vs unmodified peptide
Procedure, shortened: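 Recombinant EGFR kinase domain (residues 696–1022) at 100nM was incubated with Shc1 Tyr239-region peptides carrying added C-terminal lysines (0–12mM) in 50mM Tris pH 7.5, 10mM MgCl₂, 10mM MnCl₂, 2mM DTT with 2μCi γ-³²P-ATP/reaction, 30 min at 30°. Reactions were spotted on P81 paper, washed with 75mM H₃PO₄ and scintillation-counted. Initial rates (<5% substrate consumed) were fitted to Michaelis–Menten by nonlinear least squares; three experiments, each in triplicate.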

Molecule: PDHQpYYNDAKKK [pY-Y]
further phosphorylation by EGFR [1]: not a substrate for further phosphorylation by EGFR

Molecule: PDHQYYNDAKKK [Y-Y]
product of Src phosphorylation by HPLC [2]: mono-phosphorylated peptides were the predominant product

Molecule: doubly phosphorylated Shc1: Shc1 doubly phosphorylated at Tyr239 and Tyr240, literature ref 31 ({Biotin-AHA}-DHQ[pY][pY]NDFPGKE; reading uncertain)
increase in affinity for Grb2 vs phosphorylation at Tyr239 alone [3]: 3 fold

Molecule: Cc1nc(Nc2ncc(C(=O)Nc3c(C)cccc3Cl)s2)cc(N2CCN(CCO)CC2)n1 [dasatinib, reference compound]
inhibition of EGF-induced dual phosphorylation of Shc1 [4]: almost completely abolished

decrease of Km by priming phosphorylation [5]: approximately 4 fold
Molecule: PDHQYpYNDAKKK [Y-pY]
